{"source": "ChEMBL document CHEMBL4184147", "about": "“Polyphenolic Phytochemicals in Cancer Prevention and Therapy: Bioavailability versus Bioefficacy” (J Med Chem, 2017)", "key": {"COLO 201 [1]": {"tested_on": "COLO 201", "assay": "Cytotoxicity against human COLO201 cells assessed as decrease in cell viability after 48 hrs by trypan blue exclusion and LDH release", "conditions": "COLO 201, 48 h"}, "U-87 MG [2]": {"tested_on": "U-87 MG", "assay": "Cytotoxicity against human U87 cells assessed as cell viability at 6 uM after 48 hrs by MTT assay", "format": "functional, U-87MG ATCC", "conditions": "read-out: Activity"}, "LN-229 [3]": {"tested_on": "LN-229", "assay": "Cytotoxicity against human LN229 cells assessed as cell viability at 6 uM after 48 hrs by MTT assay", "format": "functional", "conditions": "LN-229, 48 h, read-out: Activity"}, "PANC-1 [4]": {"tested_on": "PANC-1", "assay": "Cytotoxicity against human PANC1 cells assessed as decrease in cell viability after 48 hrs by MTT assay", "format": "functional, cell-based", "conditions": "PANC-1, 48 h"}, "[5]": {"assay": "Cytotoxicity against human MML1 cells assessed as cell viability at 6 uM after 48 hrs by MTT assay", "format": "functional", "conditions": "read-out: Activity"}, "A549 [6]": {"tested_on": "A549", "assay": "Cytotoxicity against human A549 cells assessed as cell viability at 6 uM after 48 hrs by MTT assay", "format": "functional", "conditions": "A549, 48 h, read-out: Activity"}, "[7]": {"assay": "Cmax in mouse at 10 mg/kg, iv by LC-MS/MS method", "format": "ADME, organism-based", "set-up": "dose 10 mg/kg, route intravenous", "conditions": "in vivo", "procedure,_shortened": "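Mouse iv dosing used polyphenol dissolved in DMSO:ethanol (2:1), with total injected volume never above 30 μL. Plasma levels were measured by previously described methods.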"}, "PANC-1 [8]": {"tested_on": "PANC-1", "assay": "Cytotoxicity against human PANC1 cells assessed as cell viability at 6 uM after 48 hrs by MTT assay", "format": "functional", "conditions": "PANC-1, 48 h, read-out: Activity"}, "[9]": {"assay": "Displacement of [3H]resveratrol from Sprague-Dawley rat brain plasma membranes after 1 hr by beta counting method", "format": "cell membranes"}, "NCI-H460 [10]": {"tested_on": "NCI-H460", "assay": "Cytotoxicity against human NCI-H460 cells assessed as decrease in cell viability after 48 hrs by MTT assay", "format": "functional, cell-based", "conditions": "NCI-H460, 48 h"}, "HT-29 [11]": {"tested_on": "HT-29", "assay": "Cytotoxicity against human HT-29 cells assessed as cell viability at 6 uM after 48 hrs by MTT assay", "format": "functional", "conditions": "HT-29, 48 h, read-out: Activity"}, "[12]": {"assay": "Tmax in mouse at 10 mg/kg, iv by LC-MS/MS method", "format": "ADME, organism-based", "conditions": "in vivo", "procedure,_shortened": "(§1)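 For IV dosing, compound dissolved in DMSO:ethanol (2:1), total volume no more than 30 μL. For oral dosing, compound given in a self-microemulsifying delivery system (60% surfactant, emulsifier OP:Cremophor EL 1:1; 30% PEG 400; 10% ethyl oleate), total volume no more than 100 μL. Plasma levels measured by previously described methods.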"}, "BXPC-3 [13]": {"tested_on": "BXPC-3", "assay": "Cytotoxicity against human BxPC3 cells assessed as decrease in cell viability after 48 hrs by MTT assay", "format": "functional, cell-based", "conditions": "BXPC-3, 48 h"}, "U-87 MG [14]": {"tested_on": "U-87 MG", "assay": "Cytotoxicity against human U87 cells assessed as decrease in cell viability after 48 hrs by trypan blue exclusion and LDH release"}, "A549 [15]": {"tested_on": "A549", "assay": "Cytotoxicity against human A549 cells assessed as decrease in cell viability after 48 hrs by trypan blue exclusion and LDH release", "conditions": "A549, 48 h"}, "[16]": {"assay": "Cytotoxicity against human MML1 cells assessed as decrease in cell viability after 48 hrs by MTT assay", "format": "functional, cell-based"}, "MDA-MB-231 [17]": {"tested_on": "MDA-MB-231", "assay": "Cytotoxicity against human MDA-MB-231 cells assessed as decrease in cell viability after 48 hrs by trypan blue exclusion and LDH release", "conditions": "MDA-MB-231, 48 h"}, "SK-MEL-2 [18]": {"tested_on": "SK-MEL-2", "assay": "Cytotoxicity against human SK-MEL-2 cells assessed as cell viability at 6 uM after 48 hrs by MTT assay", "format": "functional", "conditions": "SK-MEL-2, 48 h, read-out: Activity"}, "T47D [19]": {"tested_on": "T47D", "assay": "Cytotoxicity against human T47D cells assessed as cell viability at 6 uM after 48 hrs by MTT assay", "format": "functional", "conditions": "read-out: Activity"}, "T47D [20]": {"tested_on": "T47D", "assay": "Cytotoxicity against human T47D cells assessed as decrease in cell viability after 48 hrs by trypan blue exclusion and LDH release"}, "[21]": {"assay": "Cmax in mouse at 100 mg/kg, po by HPLC method", "format": "ADME, organism-based", "set-up": "dose 100 mg/kg, route oral", "conditions": "in vivo", "procedure,_shortened": "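For oral dosing, polyphenol was dissolved in a self-microemulsifying delivery system: 60% surfactant (emulsifier OP:Cremophor EL 1:1), 30% cosurfactant (PEG 400) and 10% oil (ethyl oleate). Total volume given was never above 100 μL. Plasma levels were quantified by previously described methods.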"}, "Lipid bilayer": {"tested_on": "Lipid bilayer", "assay": "Induction of DOPC/n-decane bilayer property changes assessed as concentration required to double gramicidin-induced quencher influx rate by […]"}, "[22]": {"assay": "Plasma concentration in mouse at 100 mg/kg, po at 60 mins by LC-MS/MS method", "format": "ADME, organism-based", "procedure,_shortened": "as §1"}, "[23]": {"assay": "Plasma concentration in mouse at 10 mg/kg, iv at 60 mins by LC-MS/MS method", "format": "ADME, organism-based", "procedure,_shortened": "as §1"}, "SK-MEL-2 [24]": {"tested_on": "SK-MEL-2", "assay": "Cytotoxicity against human SK-MEL-2 cells assessed as decrease in cell viability after 48 hrs by MTT assay", "format": "functional, cell-based", "conditions": "SK-MEL-2, 48 h"}, "HT-29 [25]": {"tested_on": "HT-29", "assay": "Cytotoxicity against human HT-29 cells assessed as decrease in cell viability after 48 hrs by trypan blue exclusion and LDH release", "conditions": "HT-29, 48 h"}, "COLO 201 [26]": {"tested_on": "COLO 201", "assay": "Cytotoxicity against human COLO201 cells assessed as cell viability at 6 uM after 48 hrs by MTT assay", "format": "functional", "conditions": "COLO 201, 48 h, read-out: Activity"}, "BXPC-3 [27]": {"tested_on": "BXPC-3", "assay": "Cytotoxicity against human BxPC3 cells assessed as cell viability at 6 uM after 48 hrs by MTT assay", "format": "functional", "conditions": "BXPC-3, 48 h, read-out: Activity"}, "Cannabinoid receptor 1": {"biological_target": "Cannabinoid receptor 1 (Homo sapiens, UniProt P21554)", "sequence (P21554 whole entry)": "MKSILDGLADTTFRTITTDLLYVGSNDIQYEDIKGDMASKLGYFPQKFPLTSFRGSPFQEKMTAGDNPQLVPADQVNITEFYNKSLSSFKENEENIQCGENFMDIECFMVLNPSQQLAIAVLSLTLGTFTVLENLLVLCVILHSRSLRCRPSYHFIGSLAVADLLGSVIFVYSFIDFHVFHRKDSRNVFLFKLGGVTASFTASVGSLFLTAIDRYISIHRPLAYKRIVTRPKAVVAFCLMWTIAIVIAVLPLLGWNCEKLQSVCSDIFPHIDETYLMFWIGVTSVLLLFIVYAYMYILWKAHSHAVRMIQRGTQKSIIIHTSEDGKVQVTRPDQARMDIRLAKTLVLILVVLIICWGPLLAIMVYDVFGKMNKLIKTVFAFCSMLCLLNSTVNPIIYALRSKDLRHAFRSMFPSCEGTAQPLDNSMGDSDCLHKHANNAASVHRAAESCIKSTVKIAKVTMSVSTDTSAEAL", "assay": "Displacement of […] from human recombinant CB1 receptor expressed in Chem1 cells after 90 mins by scintillation counting method", "format": "cell-based"}, "[28]": {"assay": "Tmax in mouse at 100 mg/kg, po by HPLC method", "format": "ADME, organism-based", "conditions": "in vivo", "procedure,_shortened": "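Given orally in a self-microemulsifying delivery system (60% surfactant, emulsifier OP:Cremophor EL 1:1; 30% PEG 400 cosurfactant; 10% ethyl oleate oil), total volume no more than 100 μL. Plasma levels measured by previously described methods.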"}, "NCI-H460 [29]": {"tested_on": "NCI-H460", "assay": "Cytotoxicity against human NCI-H460 cells assessed as cell viability at 6 uM after 48 hrs by MTT assay", "format": "functional", "conditions": "NCI-H460, 48 h, read-out: Activity"}, "MDA-MB-231 [30]": {"tested_on": "MDA-MB-231", "assay": "Cytotoxicity against human MDA-MB-231 cells assessed as cell viability at 6 uM after 48 hrs by MTT assay", "format": "functional", "conditions": "MDA-MB-231, 48 h, read-out: Activity"}, "LN-229 [31]": {"tested_on": "LN-229", "assay": "Cytotoxicity against human LN229 cells assessed as decrease in cell viability after 48 hrs by trypan blue exclusion and LDH release", "conditions": "LN-229, 48 h"}}}
{"smiles": "O=C(O[C@@H]1Cc2c(O)cc(O)cc2O[C@@H]1c1cc(O)c(O)c(O)c1)c1cc(O)c(O)c(O)c1", "note": "[EPIGALOCATECHIN GALLATE]", "values": [{"measurement": "IC50", "setting": "COLO 201 [1]", "value": 38, "unit": "µM"}, {"measurement": "viability at 6 µM", "setting": "U-87 MG [2]", "value": 98, "unit": "%"}, {"measurement": "viability at 6 µM", "setting": "LN-229 [3]", "value": 106, "unit": "%"}, {"measurement": "IC50", "setting": "PANC-1 [4]", "value": 62, "unit": "µM"}, {"measurement": "viability at 6 µM", "setting": "[5]", "value": 102, "unit": "%"}, {"measurement": "viability at 6 µM", "setting": "A549 [6]", "value": 103, "unit": "%"}, {"measurement": "Cmax", "setting": "[7]", "value": 12, "unit": "µM"}, {"measurement": "viability at 6 µM", "setting": "PANC-1 [8]", "value": 95, "unit": "%"}, {"measurement": "Ki", "setting": "[9]", "value": "0.025 to 0.045", "unit": "µM"}, {"measurement": "IC50", "setting": "NCI-H460 [10]", "value": 18, "unit": "µM"}, {"measurement": "viability at 6 µM", "setting": "HT-29 [11]", "value": 96, "unit": "%"}, {"measurement": "Tmax", "setting": "[12]", "value": 5, "unit": "min"}, {"measurement": "IC50", "setting": "BXPC-3 [13]", "value": 33, "unit": "µM"}, {"measurement": "IC50", "setting": "U-87 MG [14]", "value": 18, "unit": "µM"}, {"measurement": "IC50", "setting": "A549 [15]", "value": 29, "unit": "µM"}, {"measurement": "IC50", "setting": "[16]", "value": 25, "unit": "µM"}, {"measurement": "IC50", "setting": "MDA-MB-231 [17]", "value": 83, "unit": "µM"}, {"measurement": "viability at 6 µM", "setting": "SK-MEL-2 [18]", "value": 99, "unit": "%"}, {"measurement": "viability at 6 µM", "setting": "T47D [19]", "value": 100, "unit": "%"}, {"measurement": "IC50", "setting": "T47D [20]", "value": 57, "unit": "µM"}, {"measurement": "Cmax", "setting": "[21]", "value": 5, "unit": "µM"}, {"measurement": "Activity", "setting": "Lipid bilayer", "value": 11.2, "unit": "µM"}, {"measurement": "concentration at 1 h", "setting": "[22]", "value": "< 1", "unit": "µM"}, {"measurement": "concentration at 1 h", "setting": "[23]", "value": "< 1", "unit": "µM"}, {"measurement": "IC50", "setting": "SK-MEL-2 [24]", "value": 31, "unit": "µM"}, {"measurement": "IC50", "setting": "HT-29 [25]", "value": 60, "unit": "µM"}, {"measurement": "viability at 6 µM", "setting": "COLO 201 [26]", "value": 100, "unit": "%"}, {"measurement": "viability at 6 µM", "setting": "BXPC-3 [27]", "value": 97, "unit": "%"}, {"measurement": "Ki", "setting": "Cannabinoid receptor 1", "value": 33.6, "unit": "µM"}, {"measurement": "Tmax", "setting": "[28]", "value": 30, "unit": "min"}, {"measurement": "viability at 6 µM", "setting": "NCI-H460 [29]", "value": 105, "unit": "%"}, {"measurement": "viability at 6 µM", "setting": "MDA-MB-231 [30]", "value": 102, "unit": "%"}, {"measurement": "IC50", "setting": "LN-229 [31]", "value": 15, "unit": "µM"}]}
